Consider 32 molecules from ChEMBL document CHEMBL1131566, “(E)-3-(2-(N-phenylcarbamoyl)vinyl)pyrrole-2-carboxylic acid derivatives. A novel class of glycine site antagonists” (J Med Chem, 1998).

Test [1] has as its target T1, Glutamate receptor ionotropic, NMDA 1 (Rattus norvegicus, UniProt P35439). Nature of the test: (§1) Inhibition of binding of [3H]glycine to N-methyl-D-aspartate glutamate receptor 1 from crude synaptic membranes prepared from adult rat cerebral cortex. It is filed as tissue-based. The procedure, abridged: (§2)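 Crude synaptic membranes from adult rat cerebral cortex are incubated 20 min at 4 °C in 50 mM Tris/citrate pH 7.10 with 20 nM [³H]glycine. Compounds come from 5 mM DMSO stocks, seven concentrations (0.1 nM to 100 μM) in duplicate, with a reference control. Ki is fitted by nonlinear curve fitting from ≥6-point curves, geometric mean of ≥3 experiments. Displacement at 100 μM is given as %SB.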

In test [2] the target is T1, Glutamate receptor ionotropic, NMDA 1. Described as §1. It is filed as tissue-based. The source holds these as a separate data set.
The target of test [3] is Glutamate receptor ionotropic, NMDA 1 (Rattus norvegicus) (UniProt P35439). Description: Displacement of [3H]glycine binding to N-methyl-D-aspartate glutamate receptor 1 at 100 uM represented by the percent of specific binding(%SB). The essentials:
as §2

Test [4] has as its target Glutamate receptor ionotropic, kainate (Rattus norvegicus) (UniProt P22756+Q01812+P42260+P42264+Q63273). Description: Displacement of [3H]-kainic acid in the Ionotropic glutamate receptor kainate at 100 uM represented by the percent of specific binding (%SB). It is filed as protein-complex assay. The procedure, abridged:
(§3)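 Rat cortical membrane binding, inhibition of [³H]CPP (NMDA glutamate site), [³H]AMPA or [³H]kainic acid. Compounds come from 5 mM DMSO stocks and are tested in duplicate at five concentrations (10 nM to 100 μM); a reference compound is included as control. Displacement at 100 μM is given as % specific binding.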
(Loss of bound radioactivity is the signal in a displacement assay; it reports binding, not function.)

A further test concerns the target Glutamate NMDA receptor. Description: Compound was evaluated for its ability ot displace [3H]CPP binding to N-methyl-D-aspartate glutamate receptor. It is filed as protein-complex assay. The procedure, abridged: as §3
In test [5] the target is T2, Glutamate receptor ionotropic, AMPA (Rattus norvegicus, UniProt P19490+P19491+P19492+P19493). Nature of the test: Inhibition of binding of [3H]AMPA to Ionotropic glutamate receptor AMPA. Format: protein-complex assay. The procedure, abridged:
as §3

The target of test [6] is T3, Glutamate receptor ionotropic, AMPA (Rattus norvegicus) (UniProt P19491+P19492+P19493+P19490). Description: (§4) Displacement of the [3H]AMPA binding to Ionotropic glutamate receptor AMPA at 100 uM represented by the percent of specific binding(%SB). It is filed as protein-complex assay. The essentials: as §3
For test [7], the target named is T4, Glutamate NMDA receptor (Rattus norvegicus) (UniProt P35439+Q00959+Q00960+Q00961+Q62645+Q8VHN2+Q9R1M7). Description: Displacement of the [3H]CPP binding to N-methyl-D-aspartate glutamate receptor at 100 uM represented by the percent of specific binding(%SB). It is filed as protein-complex assay. The essentials:
as §3

For test [8], the target named is Glutamate receptor ionotropic, NMDA 1 (Rattus norvegicus) (UniProt P35439). Nature of the test: Compound was evaluated for its ability to displace [3H]-TCP binding to N-methyl-D-aspartate glutamate receptor 1. alpha value 0 indicates full antagonist. The procedure, abridged:
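[³H]TCP binding runs 2 h at 30 °C in Tris/5mM HCl pH 7.7 with 1 μM glutamic acid. Nonspecific binding is defined with 30 μM (+)-MK801. Glycine concentration-response curves are run in the presence of increasing test-compound concentrations to derive α.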

Test [9] has as its target Glutamate receptor ionotropic, kainate. Nature of the test: Inhibition of binding of [3H]-kainic acid to Ionotropic glutamate receptor kainate. Format: protein-complex assay. The essentials: as §3
The target of test [10] is T3, Glutamate receptor ionotropic, AMPA (Rattus norvegicus). Nature of the test: Displacement of the ligand in the Ionotropic glutamate receptor AMPA site at 100 uM represented by the percent of specific binding(%SB). Format: protein-complex assay. The essentials:
as §3

Test [11] has as its target Glutamate receptor ionotropic, kainate. Description: Inhibition of binding of [3H]-kainic acid to Ionotropic glutamate receptor kainate in crude synaptic membranes prepared from adult rat cerebral cortex. It is filed as cell membranes. The procedure, abridged:
as §3

The target in test [12] is T2, Glutamate receptor ionotropic, AMPA. The description is as §4. It is filed as protein-complex assay. The procedure, abridged: as §3
Test [13] addresses T4, Glutamate NMDA receptor (Rattus norvegicus). Nature of the test: Displacement of the ligand in the N-methyl-D-aspartate glutamate receptor at 100 uM represented by the percent of specific binding(%SB). It is filed as protein-complex assay.
For test [14], the target named is Glutamate receptor ionotropic, NMDA 1 (Rattus norvegicus) (UniProt P35439). Described as §1. Format: tissue-based. The procedure, abridged:
as §2

Test [15] can be described thus: Compound was evaluated for its ability ot displace [3H]CPP binding to NMDA receptor/glutamate site. The procedure, abridged: as §3
The nature of test [16]: Displacement of the [3H]CPP binding to NMDA receptor/glutamate site at 100 uM represented by the percent of specific binding(%SB). The essentials:
as §3

Bounds are passed on as bounds.

For orientation: Ki means the equilibrium dissociation constant of an inhibitor or competing ligand from its target. Read a high Ki as a looser hold on the target. As to `Cc1[nH]c(C(=O)O)c(/C=C/C(=O)Nc2ccccc2)c1OCc1ccccc1`, the affinity in test [1] corresponds to a Ki of 4790 nM.
What is called IC50 is the concentration that inhibits the measured activity by half. In [2], `O=C(O)c1cc(O)c2c(I)cc(Cl)cc2n1` displayed an IC50 of 32 nM.
Take `CC(=O)c1c(C)[nH]c(C(=O)O)c1/C=C/C(=O)Nc1ccccc1`: the Ki in [1] is 5750 nM. In other words, the single-digit micromolar range.
On the same count and under the same terms, the same measure for `O=C(/C=C/c1c(C(=O)O)[nH]c(I)c1I)Nc1ccccc1`: 35.5 nM; for `CCc1[nH]c(C(=O)O)c(/C=C/C(=O)Nc2ccccc2)c1C`: 776 nM; for `O=C(/C=C/c1c(Br)c[nH]c1C(=O)O)Nc1ccccc1`: 3310 nM.
The molecule `Oc1ccc(-c2c(O)nc3cc(Cl)cc(Cl)c3c2O)cc1` came in with an IC50 in test [2] of 13 nM.
Take `Cc1[nH]c(C(=O)O)c(/C=C/C(=O)Nc2ccccc2)c1C`: the SB is 100% in test [3], 9% in test [4], 0% in test [6] and 0% in [7]. The molecule also had a Ki in test [1] of 200 nM. For the same molecule, the Log Ki (at Glutamate NMDA receptor; in test [9]) was > -4 in each case. Moreover, the IC50 in test [5] was > 100000 nM. The Alpha in test [8] worked out at 0.
As for `Cc1c(/C=C/C(=O)Nc2ccccc2)c(C(=O)O)n(C)c1C`, the Ki in test [1] is > 100000 nM.
For the molecule `CCc1c(C)[nH]c(C(=O)O)c1/C=C/C(=O)Nc1ccccc1`, in test [1], affinity was put at a Ki of 832 nM.
Still for that read-out and setting: for `O=C(/C=C/c1c(C(=O)O)[nH]c2c1CCCC2)Nc1ccccc1` the value was 617 nM.
On to `Cc1[nH]c(C(=O)O)c(/C=C/C(=O)Nc2ccccc2)c1Br`, for which the SB in test [3] is 100%; in [4], 0%; in test [10], 11%; in test [13], 0%. Affinity in test [1] was put at a Ki of 57.5 nM. Further, the Log Ki (on Glutamate NMDA receptor; in test [11]) was > -4 in each case. Moreover, in test [12], the half-maximal inhibitory concentration (IC50) is > 100000 nM.
Take `O=C(/C=C/c1c(-c2ccccc2)c[nH]c1C(=O)O)Nc1ccccc1`: in test [1], the Ki was > 100000 nM.
Same read-out and setting: the same measure for `O=C(/C=C/c1c(C(=O)O)[nH]c(-c2ccccc2)c1-c1ccccc1)Nc1ccccc1`: > 100000 nM; for `O=C(/C=C/c1cc(-c2ccccc2)[nH]c1C(=O)O)Nc1ccccc1`: > 100000 nM.
The same measure, in the same setting: for `Cc1cc(/C=C/C(=O)Nc2ccccc2)c(C(=O)O)[nH]1` the value was 63100 nM; for `Cc1c(-c2ccc(Cl)cc2Cl)[nH]c(C(=O)O)c1/C=C/C(=O)Nc1ccccc1`, > 100000 nM; for `Cc1[nH]c(C(=O)O)c(/C=C/C(=O)Nc2ccccc2)c1-c1ccccc1`, > 100000 nM.
On to `Cc1ccc2c(O)cc(=O)c(=O)[nH]c2c1`, for which, in test [14], the Kb is 470 nM.
`O=C(Nc1ccccc1)N[C@H]1C[C@H](C(=O)O)Nc2cc(Cl)cc(Cl)c21` gave an IC50 in test [2] of 7.8 nM.
Take `O=C(/C=C/c1cc[nH]c1C(=O)O)Nc1ccccc1`: the Ki in test [1] is > 100000 nM.
Regarding `O=C(/C=C/c1c(C(=O)O)[nH]c2cc(Cl)cc(Cl)c12)Nc1ccccc1`, the SB in [14] came to 100%. For the same molecule, in test [8], the Alpha was 0.
Consider `O=C(/C=C/c1c(C(=O)O)[nH]c(Br)c1Br)Nc1ccccc1`, for which the SB stood at 100% in test [3], 5% in [4], 0% in test [16] and 10% in test [6]. For the same molecule, the affinity in test [1], expressed as Ki, was 11.2 nM. The Log Ki in [15] and in test [9] was > -4 throughout. Besides, in test [5], the IC50 was > 100000 nM.
Turning to `O=C(/C=C/c1c(C(=O)O)[nH]c(-c2ccccc2)c1Br)Nc1ccccc1`, the inhibition constant Ki in test [1] is > 100000 nM.
Still for that read-out and setting: for `O=C(/C=C/c1c(C(=O)O)[nH]c2c1CCC2)Nc1ccccc1` the value was 1150 nM; for `Cc1[nH]c(C(=O)O)c(/C=C/C(=O)Nc2ccccc2)c1C(C)C`, 398 nM.
Same read-out and setting: the same measure for `CCOc1c(C)[nH]c(C(=O)O)c1/C=C/C(=O)Nc1ccccc1`: 6760 nM; for `Cc1[nH]c(C(=O)O)c(/C=C/C(=O)Nc2ccccc2)c1I`: 42.7 nM.
The molecule `Cc1c(C(C)C)[nH]c(C(=O)O)c1/C=C/C(=O)Nc1ccccc1` had a Ki in test [1] of 6170 nM.
In test [2], `O=C(O)CCc1c(C(=O)O)[nH]c2cc(Cl)cc(Cl)c12` displayed an IC50 of 140 nM.
In test [1], `Cc1[nH]c(C(=O)O)c(/C=C/C(=O)Nc2ccccc2)c1Cl` gave a Ki of 316 nM.
Same read-out and setting: for `Cc1c(-c2ccccc2)[nH]c(C(=O)O)c1/C=C/C(=O)Nc1ccccc1` the value was > 100000 nM.
